The array DNA melting data of Ke et al. (doi:10.1101/2024.01.08.574731)

Assays:
[1] = folding enthalpy; higher = less favourable; fluorescence melt of hairpins on a sequencing array, two-state fit; conditions: sodium 0.088 M
Method in brief: (§1)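 Two-state fits, bootstrapped, provided melting temperature and folding enthalpy from Cy3 fluorescence normalised to pre-quench Cy3 and to control constructs. Library hairpins with annealed Cy3 and quencher oligos were imaged on a sequenced MiSeq flow cell in 50 mM Na-HEPES pH 8.0, 25 mM NaCl, at 2.5 °C intervals up to 60 °C. Four replicates were combined with inverse-variance weighting. A 9.35 °C upward shift was applied to fitted temperatures to match UV melts.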

[2] = melting temperature; fluorescence melt of hairpins on a sequencing array, two-state fit, raised by 9.35 °C to match UV melts; conditions: sodium 0.088 M
Method in brief: as §1

GCAACCGAAAGGTCTGC ((((((....))).)))
folding enthalpy [1]: -22.7 kcal/mol
Tm [2]: 47.6 °C

GCAACCGCGAAAGCGTGC (((..(((....))))))
folding enthalpy [1]: -14.3 kcal/mol
Tm [2]: 44.7 °C

GCAACCGGAAACAGTTGC (((((.(....).)))))
folding enthalpy [1]: -31.7 kcal/mol
Tm [2]: 45.7 °C

GCAACGCGAAAGCGCAGC ((..(((....)))..))
folding enthalpy [1]: -11.7 kcal/mol
Tm [2]: 48.1 °C

GCAACGCGAAAGCTGTGC (((..((....))..)))
folding enthalpy [1]: -15.2 kcal/mol
Tm [2]: 48.9 °C

GCAACGCGAAAGCTTAGC ((.(.((....)).).))
folding enthalpy [1]: -7.66 kcal/mol
Tm [2]: 28.5 °C

GCAACGCGAAAGCTTGGC ((.(.((....)).).))
folding enthalpy [1]: -11.5 kcal/mol
Tm [2]: 38.5 °C

GCAACGTCGAAAGACTGC (((..(((....))))))
folding enthalpy [1]: -20.1 kcal/mol
Tm [2]: 39.1 °C

GCAACTCGAAAGAGCTGC (((.(((....))).)))
folding enthalpy [1]: -46.6 kcal/mol
Tm [2]: 52.3 °C

GCAACTGGAAACGGTTGC (((((.(....).)))))
folding enthalpy [1]: -45.2 kcal/mol
Tm [2]: 54.2 °C

GCAAGACGAAAGTCGTGC (((.(((....))).)))
folding enthalpy [1]: -32.2 kcal/mol
Tm [2]: 61.1 °C

GCAAGAGGAAACTTTTGC ((((.((....)).))))
folding enthalpy [1]: -26 kcal/mol
Tm [2]: 39 °C

GCAAGCGAAAGCTATTGC ((((((....)))..)))
folding enthalpy [1]: -17.5 kcal/mol
Tm [2]: 42.8 °C

GCAAGCGAAAGCTCATGC ((((((....)))..)))
folding enthalpy [1]: -12.5 kcal/mol
Tm [2]: 35.2 °C

GCAAGCGAAAGCTGATGC ((((((....)))..)))
folding enthalpy [1]: -16.3 kcal/mol
Tm [2]: 45.7 °C

GCAAGCGAAAGCTGCTGC ((((((....)))..)))
folding enthalpy [1]: -19.5 kcal/mol
Tm [2]: 67.2 °C

GCAAGCGAAAGCTTATGC ((((((....)))..)))
folding enthalpy [1]: -14.7 kcal/mol
Tm [2]: 39.8 °C

GCAAGCGAAAGCTTCTGC ((((((....)))..)))
folding enthalpy [1]: -11.5 kcal/mol
Tm [2]: 42.1 °C

GCAAGCGAAAGCTTGTGC ((((((....)))..)))
folding enthalpy [1]: -16.9 kcal/mol
Tm [2]: 66.7 °C

GCAAGGCGAAAGCAGTGC (((..((....))..)))
folding enthalpy [1]: -16.8 kcal/mol
Tm [2]: 50.9 °C

GCAAGGCGAAAGCCCTGC (((.(((....))).)))
folding enthalpy [1]: -31.3 kcal/mol
Tm [2]: 50.7 °C

GCAAGGCGAAAGCCTCGC ((.((((....)))).))
folding enthalpy [1]: -18.4 kcal/mol
Tm [2]: 59.3 °C

GCAAGGCGAAAGCCTGGC ((.((((....)))).))
folding enthalpy [1]: -23.1 kcal/mol
Tm [2]: 68.9 °C

GCAAGGCGAAAGCTCTGC (((..((....))..)))
folding enthalpy [1]: -21.5 kcal/mol
Tm [2]: 43.7 °C

GCAAGGCGAAAGCTGTGC (((..((....))..)))
folding enthalpy [1]: -18.1 kcal/mol
Tm [2]: 52.8 °C

GCAAGGCGAAAGCTTGGC ((.(.((....)).).))
folding enthalpy [1]: -17.9 kcal/mol
Tm [2]: 44 °C

GCAAGGGGAAACCCTCAC (..((((....))))..)
folding enthalpy [1]: -9.15 kcal/mol
Tm [2]: 25.2 °C

GCAAGGGGAAACCTTTGC ((((.((....)).))))
folding enthalpy [1]: -30.8 kcal/mol
Tm [2]: 47.6 °C

GCAAGGGGAAACTCTTGC (((((.(....).)))))
folding enthalpy [1]: -45.3 kcal/mol
Tm [2]: 50.1 °C

GCAAGTCGAAAGACATGC (((.(((....))).)))
folding enthalpy [1]: -29.1 kcal/mol
Tm [2]: 52.7 °C

GCAAGTGGAAACACTCGC ((.((((....)))).))
folding enthalpy [1]: -25.4 kcal/mol
Tm [2]: 44.3 °C

GCAAGTGGAAACACTTAC (.(((((....))))).)
folding enthalpy [1]: -18.7 kcal/mol
Tm [2]: 34.6 °C

GCAATACGAAAGTAATGC (((.(((....))).)))
folding enthalpy [1]: -37.4 kcal/mol
Tm [2]: 47.4 °C

GCAATACGAAAGTACTGC (((.(((....))).)))
folding enthalpy [1]: -31.3 kcal/mol
Tm [2]: 43.9 °C

GCAATAGGAAACTATCGC ((.((((....)))).))
folding enthalpy [1]: -18.6 kcal/mol
Tm [2]: 33.9 °C

GCAATAGGAAACTATTGC (((((((....)))))))
folding enthalpy [1]: -45.8 kcal/mol
Tm [2]: 56 °C

GCAATAGGAAACTGTTGC ((((.((....)).))))
folding enthalpy [1]: -33 kcal/mol
Tm [2]: 47.4 °C

GCAATATCGAAAGATTGC (((..(((....))))))
folding enthalpy [1]: -25.5 kcal/mol
Tm [2]: 39.5 °C

GCAATCCCGAAAGGGTGC (((..(((....))))))
folding enthalpy [1]: -19.1 kcal/mol
Tm [2]: 46.6 °C

GCAATCGAAAGATATTGC ((((((....)))..)))
folding enthalpy [1]: -18.7 kcal/mol
Tm [2]: 35.5 °C

GCAATCGAAAGATGATGC ((((((....)))..)))
folding enthalpy [1]: -18.6 kcal/mol
Tm [2]: 32.5 °C

GCAATCGAAAGATGTGC ((((((....))).)))
folding enthalpy [1]: -25.5 kcal/mol
Tm [2]: 39.5 °C

GCAATCGAAAGATGTTGC ((((((....)))..)))
folding enthalpy [1]: -15.9 kcal/mol
Tm [2]: 34.6 °C

GCAATCGAAAGATTATGC ((((((....)))..)))
folding enthalpy [1]: -17.5 kcal/mol
Tm [2]: 32.8 °C

GCAATGACGAAAGTCTGC (((..(((....))))))
folding enthalpy [1]: -19.4 kcal/mol
Tm [2]: 42 °C

GCAATGCGAAAGCAAAGC ((..(((....)))..))
folding enthalpy [1]: -14.6 kcal/mol
Tm [2]: 38 °C

GCAATGCGAAAGCATCGC ((.((((....)))).))
folding enthalpy [1]: -21.4 kcal/mol
Tm [2]: 58.1 °C

GCAATGCGAAAGCATGGC ((.((((....)))).))
folding enthalpy [1]: -34 kcal/mol
Tm [2]: 65.2 °C

GCAATGCGAAAGCGGTGC (((..((....))..)))
folding enthalpy [1]: -21.7 kcal/mol
Tm [2]: 56.6 °C

GCAATGCGAAAGCGTCGC ((.(.((....)).).))
folding enthalpy [1]: -19.3 kcal/mol
Tm [2]: 45.4 °C

GCAATGCGAAAGCTGTGC (((..((....))..)))
folding enthalpy [1]: -20.6 kcal/mol
Tm [2]: 48.4 °C

GCAATGGGAAACCATCGC ((.((((....)))).))
folding enthalpy [1]: -28.8 kcal/mol
Tm [2]: 42.1 °C

GCAATTGGAAACAATTAC (.(((((....))))).)
folding enthalpy [1]: -15.1 kcal/mol
Tm [2]: 30.6 °C

GCAATTGGAAACAATTGC (((((((....)))))))
folding enthalpy [1]: -43.9 kcal/mol
Tm [2]: 58.9 °C

GCACAAACGAAAGTTTGC (((..(((....))))))
folding enthalpy [1]: -11.2 kcal/mol
Tm [2]: 39.7 °C

GCACAAGGAAACTTGTGC (((((((....)))))))
folding enthalpy [1]: -33.7 kcal/mol
Tm [2]: 67.4 °C

GCACACGAAAGTGATGC ((((((....))).)))
folding enthalpy [1]: -33.1 kcal/mol
Tm [2]: 54.5 °C

GCACACGAAAGTGCATGC ((((((....)))..)))
folding enthalpy [1]: -14.4 kcal/mol
Tm [2]: 42.1 °C

GCACACGAAAGTGCTTGC ((((((....)))..)))
folding enthalpy [1]: -20.8 kcal/mol
Tm [2]: 53.6 °C

GCACACGAAAGTGGGTGC ((((((....)))..)))
folding enthalpy [1]: -24.1 kcal/mol
Tm [2]: 53.5 °C

GCACACGAAAGTGTATGC ((((((....)))..)))
folding enthalpy [1]: -15.1 kcal/mol
Tm [2]: 45.8 °C

GCACACGAAAGTGTTTGC ((((((....)))..)))
folding enthalpy [1]: -13.7 kcal/mol
Tm [2]: 39.6 °C

GCACAGCGAAAGCAGAGC ((.(.((....)).).))
folding enthalpy [1]: -13.7 kcal/mol
Tm [2]: 47.3 °C

GCACAGCGAAAGCGGCGC ((.(.((....)).).))
folding enthalpy [1]: -28.6 kcal/mol
Tm [2]: 63.7 °C

GCACAGCGAAAGCTCGGC ((..(((....)))..))
folding enthalpy [1]: -15.2 kcal/mol
Tm [2]: 38.4 °C

GCACAGCGAAAGCTGAGC ((.((((....)))).))
folding enthalpy [1]: -17.2 kcal/mol
Tm [2]: 63.4 °C

GCACAGGGAAACCTGTGC (((((((....)))))))
folding enthalpy [1]: -38 kcal/mol
Tm [2]: 69.3 °C

GCACATCCGAAAGGATGC (((..(((....))))))
folding enthalpy [1]: -8.29 kcal/mol
Tm [2]: 37.4 °C

GCACATGGAAACATGTAC (.(((((....))))).)
folding enthalpy [1]: -17 kcal/mol
Tm [2]: 37.4 °C

GCACATGGAAACATGTGC (((((((....)))))))
folding enthalpy [1]: -43.4 kcal/mol
Tm [2]: 67.4 °C

GCACCAGAAATGGTGC ((((((....))))))
folding enthalpy [1]: -35.6 kcal/mol
Tm [2]: 67.8 °C

GCACCAGCGAAAGCTTGC (((..(((....))))))
folding enthalpy [1]: -11.8 kcal/mol
Tm [2]: 38.1 °C

GCACCAGGAAACTGGTAC (.(((((....))))).)
folding enthalpy [1]: -16.7 kcal/mol
Tm [2]: 39.6 °C

GCACCCACGAAAGTGTGC (((..(((....))))))
folding enthalpy [1]: -19 kcal/mol
Tm [2]: 45.4 °C

GCACCCCGAAAGGGTTGC (((.(((....))).)))
folding enthalpy [1]: -34.8 kcal/mol
Tm [2]: 55.1 °C

GCACCCGAAAGGGACTGC ((((((....)))..)))
folding enthalpy [1]: -16 kcal/mol
Tm [2]: 40.8 °C

GCACCCGGAAACGGATGC (((.(((....))).)))
folding enthalpy [1]: -25.5 kcal/mol
Tm [2]: 51.6 °C

GCACCGCCGAAAGGCTGC (((..(((....))))))
folding enthalpy [1]: -14.7 kcal/mol
Tm [2]: 38.9 °C

GCACCGCGAAAGCAGAGC ((.(.((....)).).))
folding enthalpy [1]: -15.2 kcal/mol
Tm [2]: 41.5 °C

GCACCGCGAAAGCCTTGC (((..((....))..)))
folding enthalpy [1]: -14.8 kcal/mol
Tm [2]: 37 °C

GCACCGCGAAAGCGAAGC ((..(((....)))..))
folding enthalpy [1]: -11.7 kcal/mol
Tm [2]: 41.4 °C

GCACCGCGAAAGCGACGC ((..(((....)))..))
folding enthalpy [1]: -15.6 kcal/mol
Tm [2]: 47.2 °C

GCACCGCGAAAGCGAGGC ((..(((....)))..))
folding enthalpy [1]: -14.6 kcal/mol
Tm [2]: 53.2 °C

GCACCGCGAAAGCGATGC (((.(((....))).)))
folding enthalpy [1]: -43.6 kcal/mol
Tm [2]: 57.4 °C

GCACCGCGAAAGCGCAGC ((..(((....)))..))
folding enthalpy [1]: -9.35 kcal/mol
Tm [2]: 38.4 °C

GCACCGCGAAAGCGCCGC ((..(((....)))..))
folding enthalpy [1]: -8.78 kcal/mol
Tm [2]: 36.1 °C

GCACCGCGAAAGCGCTGC (((.(((....))).)))
folding enthalpy [1]: -31.9 kcal/mol
Tm [2]: 50.3 °C

GCACCGCGAAAGCGTGC (((.(((....))))))
folding enthalpy [1]: -19 kcal/mol
Tm [2]: 63.8 °C

GCACCGCGAAAGCTGAGC ((.(.((....)).).))
folding enthalpy [1]: -14.4 kcal/mol
Tm [2]: 37.5 °C

GCACCGGGAAACCAGTGC ((((.((....)).))))
folding enthalpy [1]: -32.1 kcal/mol
Tm [2]: 49.4 °C
